Reference: ChEMBL document CHEMBL1135826, “Antimicrobial peptides: synthesis and antibacterial activity of linear and cyclic drosocin and apidaecin 1b analogues” (2002)
≈ marks a conversion by molar mass, not a printed value. Where a SMILES comes first, the peptide text is derived from it. The star is where a group is joined. X2 = CC(=O)N[C@@H]1[C@@H](O)[C@H](O)[C@@H](CO)O[C@@H]1*; βGal = OC[C@H]1O[C@@H](*)[C@H](O)[C@@H](O)[C@H]1O; X1 = OC[C@H]1O[C@H](*)[C@H](O)[C@@H](O)[C@H]1O

How the values were obtained:
Escherichia coli [1] = experiment: Minimum inhibitory concentration (lowest peptide concentration) required to prevent visible bacterial growth after 18 hr of incubation at 37 C in Mueller-Hinton broth against Escherichia coli ML-35; format: functional
Outline: (§1)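 Broth microdilution susceptibility test per NCCLS guidelines, in Mueller–Hinton broth with about 1.5–2.0 × 10^5 CFU/mL inoculum. Plates were incubated 18 h at 37 °C. MIC was taken as the lowest peptide concentration with no visible growth. Strains were ATCC strains or clinical isolates; E. coli O18:K1:H7 Bort is an encapsulated isolate from neonatal spinal fluid, and the S. aureus isolate is MRSA.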

Klebsiella pneumoniae [2] = experiment: Minimum inhibitory concentration (lowest peptide concentration) required to prevent visible bacterial growth after 18 hr of incubation at 37 C in Mueller-Hinton broth against Klebsiella pneumoniae 79; format: functional; outline: as §1
Salmonella enteritidis [3] = experiment: Minimum inhibitory concentration (lowest peptide concentration) required to prevent visible bacterial growth after 18 hr of incubation at 37 C in Mueller-Hinton broth against Salmonella enteritidis D5; settings: Salmonella enterica
Salmonella typhimurium = experiment: Minimum inhibitory concentration (lowest peptide concentration) required to prevent visible bacterial growth after 18 hr of incubation at 37 C in Mueller-Hinton broth against Salmonella Typhimurium ATCC 14028; format: functional, Salmonella enterica subsp. enterica serovar Typhimurium; settings: Salmonella enterica; outline: as §1
Staphylococcus aureus = experiment: Minimum inhibitory concentration (lowest peptide concentration) required to prevent visible bacterial growth after 18 hr of incubation at 37 C in Mueller-Hinton broth against Staphylococcus aureus G; format: functional; outline: as §1
[4] = test system: Staphylococcus epidermidis; experiment: Minimum inhibitory concentration (lowest peptide concentration) required to prevent visible bacterial growth after 18 hr of incubation at 37 C in Mueller-Hinton broth against Staphylococcus epidermidis 4; format: functional; outline: as §1
Escherichia coli [5] = experiment: Minimum inhibitory concentration (lowest peptide concentration) required to prevent visible bacterial growth after 18 hr of incubation at 37 C in Mueller-Hinton broth against Escherichia coli O18:K1:H7; format: functional; outline: as §1
Escherichia coli [6] = experiment: Minimum inhibitory concentration (lowest peptide concentration) required to prevent visible bacterial growth after 18 hr of incubation at 37 C in Mueller-Hinton broth against Escherichia coli D22; format: functional; outline: as §1
Klebsiella pneumoniae [7] = experiment: Minimum inhibitory concentration (lowest peptide concentration) required to prevent visible bacterial growth after 18 hr of incubation at 37 C in Mueller-Hinton broth against Klebsiella pneumoniae 22; format: functional; outline: as §1
Escherichia coli [8] = experiment: Minimum inhibitory concentration (lowest peptide concentration) required to prevent visible bacterial growth after 18 hr of incubation at 37 C in Mueller-Hinton broth against Escherichia coli D21; format: functional; outline: as §1
Acinetobacter baumannii = experiment: Minimum inhibitory concentration (lowest peptide concentration) required to prevent visible bacterial growth after 18 hr of incubation at 37 C in Mueller-Hinton broth against Acinetobacter baumannii 118A; format: functional; outline: as §1
Pseudomonas aeruginosa = experiment: Minimum inhibitory concentration (lowest peptide concentration) required to prevent visible bacterial growth after 18 hr of incubation at 37 C in Mueller-Hinton broth against Pseudomonas aeruginosa ATCC 27853; format: functional; settings: ATCC 27853, 18 h; outline: as §1
Salmonella enteritidis [9] = experiment: Minimum inhibitory concentration (lowest peptide concentration) required to prevent visible bacterial growth after 18 h of incubation at 37 C in Mueller-Hinton broth against […]; format: functional, Salmonella enterica subsp. enterica serovar Enteritidis; settings: Salmonella enterica; outline: as §1
Escherichia coli [10] = experiment: Minimum inhibitory concentration (lowest peptide concentration) required to prevent visible bacterial growth after 18 hr of incubation at 37 C in Mueller-Hinton broth against Escherichia coli ATCC 25922; format: functional; settings: ATCC 25922, 18 h; outline: as §1

Compound	MIC (Escherichia coli [1])	MIC (Klebsiella pneumoniae [2])	MIC (Salmonella enteritidis [3])	MIC (Salmonella typhimurium)	MIC (Staphylococcus aureus)	MIC [4]	MIC (Escherichia coli [5])	MIC (Escherichia coli [6])	MIC (Klebsiella pneumoniae [7])	MIC (Escherichia coli [8])	MIC (Acinetobacter baumannii)	MIC (Pseudomonas aeruginosa)	MIC (Salmonella enteritidis [9])	MIC (Escherichia coli [10])
CC[C@H](C)[C@H](NC(=O)[C@@H]1CCCN1C(=O)[C@H](CCCN=C(N)N)NC(=O)[C@@H]1CCCN1C(=O)[C@H](Cc1c[nH]cn1)NC(=O)[C@H](CO)NC(=O)[C@@H](NC(=O)[C@@H]1CCCN1C(=O)[C@H](CCCN=C(N)N)NC(=O)[C@@H]1CCCN1C(=O)[C@H](CO)NC(=O)[C@H](Cc1ccc(O)cc1)NC(=O)[C@@H]1CCCN1C(=O)[C@H](CCCN=C(N)N)NC(=O)[C@@H]1CCCN1C(=O)[C@H](CCCCN)NC(=O)CN)[C@@H](C)O[C@H]1O[C@H](CO)[C@H](O)[C@H](O)[C@H]1O)C(=O)N[C@@H](CCCN=C(N)N)C(=O)N[C@H](C(=O)O)C(C)C (H-GKPRPYSPRPT(X1)SHPRPIRV-OH)	2 µM (≈ 4.72 µg/mL)	32 µM (≈ 75.5 µg/mL)	2 µM (≈ 4.72 µg/mL)	8 µM (≈ 18.9 µg/mL)	> 64 µM	> 64 µM	2 µM (≈ 4.72 µg/mL)	2 µM (≈ 4.72 µg/mL)	32 µM (≈ 75.5 µg/mL)	> 64 µM	> 128 µM	> 128 µM	4 µM (≈ 9.44 µg/mL)	2 µM (≈ 4.72 µg/mL)
CC[C@H](C)[C@@H]1NC(=O)[C@@H]2CCCN2C(=O)[C@H](CCCN=C(N)N)NC(=O)[C@@H]2CCCN2C(=O)[C@H](Cc2c[nH]cn2)NC(=O)[C@H](CO)NC(=O)[C@H]([C@@H](C)O)NC(=O)[C@@H]2CCCN2C(=O)[C@H](CCCN=C(N)N)NC(=O)[C@@H]2CCCN2C(=O)[C@H](CO)NC(=O)[C@H](Cc2ccc(O)cc2)NC(=O)[C@@H]2CCCN2C(=O)[C@H](CCCN=C(N)N)NC(=O)[C@@H]2CCCN2C(=O)[C@H](CCCCN)NC(=O)CNC(=O)[C@H](C(C)C)NC(=O)[C@H](CCCN=C(N)N)NC1=O (HELM PEPTIDE1{G.K.P.R.P.Y.S.P.R.P.T.S.H.P.R.P.I.R.V}$PEPTIDE1,PEPTIDE1,1:R1-19:R2$$$V2.0)	> 128 µM	> 128 µM	> 128 µM	> 128 µM	> 64 µM	> 64 µM	> 128 µM	64 µM (≈ 140 µg/mL)	> 128 µM	> 64 µM	> 64 µM	> 128 µM	> 128 µM	> 128 µM
CC[C@H](C)[C@H](NC(=O)[C@H](Cc1ccc(O)cc1)NC(=O)[C@@H](NC(=O)[C@@H]1CCCN1C(=O)[C@H](CCCN=C(N)N)NC(=O)[C@H](CC(N)=O)NC(=O)[C@H](CC(N)=O)NC(=O)CN)C(C)C)C(=O)N1CCC[C@H]1C(=O)N[C@@H](CCC(N)=O)C(=O)N1CCC[C@H]1C(=O)N[C@@H](CCCN=C(N)N)C(=O)N1CCC[C@H]1C(=O)N[C@H](C(=O)N1CCC[C@H]1C(=O)N[C@@H](Cc1c[nH]cn1)C(=O)N1CCC[C@H]1C(=O)N[C@@H](CCCN=C(N)N)C(=O)N[C@@H](CC(C)C)C(=O)O)[C@@H](C)O[C@H]1O[C@H](CO)[C@@H](O)[C@H](O)[C@H]1NC(C)=O (H-GNNRPVYIPQPRPT(X2)PHPRL-OH)	32 µM (≈ 77.2 µg/mL)	> 128 µM	64 µM (≈ 154 µg/mL)	64 µM (≈ 154 µg/mL)	> 64 µM	> 64 µM	64 µM (≈ 154 µg/mL)	32 µM (≈ 77.2 µg/mL)	> 128 µM	> 64 µM	> 128 µM	> 128 µM	> 64 µM	32 µM (≈ 77.2 µg/mL)
CC[C@H](C)[C@H](NC(=O)[C@@H]1CCCN1C(=O)[C@H](CCCN=C(N)N)NC(=O)[C@@H]1CCCN1C(=O)[C@H](Cc1c[nH]cn1)NC(=O)[C@H](CO)NC(=O)[C@@H](NC(=O)[C@@H]1CCCN1C(=O)[C@H](CCCN=C(N)N)NC(=O)[C@@H]1CCCN1C(=O)[C@H](CO)NC(=O)[C@H](Cc1ccc(O)cc1)NC(=O)[C@@H]1CCCN1C(=O)[C@H](CCCN=C(N)N)NC(=O)[C@@H]1CCCN1C(=O)[C@H](CCCCN)NC(=O)CN)[C@@H](C)O[C@@H]1O[C@H](CO)[C@H](O)[C@H](O)[C@H]1O)C(=O)N[C@@H](CCCN=C(N)N)C(=O)N[C@H](C(=O)O)C(C)C (H-GKPRPYSPRPT(βGal)SHPRPIRV-OH)	1 µM (≈ 2.36 µg/mL)	8 µM (≈ 18.9 µg/mL)	4 µM (≈ 9.44 µg/mL)	8 µM (≈ 18.9 µg/mL)	> 64 µM	> 64 µM	2 µM (≈ 4.72 µg/mL)	2 µM (≈ 4.72 µg/mL)	16 µM (≈ 37.8 µg/mL)	> 64 µM	> 128 µM	> 128 µM	4 µM (≈ 9.44 µg/mL)	4 µM (≈ 9.44 µg/mL)
